4 compounds from ChEMBL document CHEMBL1134767, “Structural basis of binding of high-affinity ligands to protein kinase C: prediction of the binding modes through a new molecular dynamics method and evaluation by site-directed mutagenesis” (J Med Chem, 2001) can be followed below.

Experiment [1] concerns the target Protein kinase C delta type (Mus musculus, UniProt P28867, W252G). As to the kind of experiment: Displacement of [3H]PDBu from protein kinase C delta C1b domain mutant (W22G). On the technique in general: In a radioligand displacement assay an active substance lowers the binding of a labelled ligand.
In experiment [2] the target is Protein kinase C delta type (Mus musculus, UniProt P28867). As to the kind of experiment: Displacement of [3H]PDBu from protein kinase C delta C1b domain (Wild type). In outline:
(§1)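 PKCδ C1b domain, wild type or sequence-confirmed point mutant, expressed as a GST-fusion protein in E. coli and used purified or as total lysate. Incubated 5 min at 18 °C with [3H]PDBu, […] phosphatidylserine, 1 mM EGTA and varied unlabeled ligand. Protein was precipitated with 35% poly(ethylene glycol) and centrifuged, and supernatant and pellet radioactivity counted. Ki was calculated from final ligand concentrations.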

For experiment [3], the target named is Protein kinase C delta type (Mus musculus, UniProt P28867, T8G). As to the kind of experiment: Displacement of [3H]PDBu from protein kinase C delta C1b domain mutant (T8G). In outline:
as §1

Experiment [4] addresses Protein kinase C delta type (Mus musculus, UniProt P28867, T242G). The experiment can be described thus: Displacement of [3H]PDBu from protein kinase C delta C1b domain mutant (T12G). In outline:
as §1

Experiment [5] has as its target Protein kinase C delta type (Mus musculus, UniProt P28867, P241G). As to the kind of experiment: Displacement of [3H]-PDBu from protein kinase C delta C1b domain mutant (P11G). In outline:
as §1

In experiment [6] the target is Protein kinase C delta type (Mus musculus, UniProt P28867, L250G). The experiment can be described thus: Displacement of [3H]PDBu from protein kinase C delta C1b domain mutant (L20G). In outline: as §1
For experiment [7], the target named is Protein kinase C delta type (Mus musculus, UniProt P28867, F243G). The experiment can be described thus: Displacement of [3H]PDBu from protein kinase C delta C1b domain mutant (F13G). In short, it runs like this:
as §1

Experiment [8] has as its target Protein kinase C delta type (Mus musculus, UniProt P28867, Q257V). As to the kind of experiment: Displacement of [3H]PDBu from protein kinase C delta C1b domain mutant (Q27V). In outline: as §1

Protein kinase C delta type (Mus musculus, UniProt P28867, T242G), sequence (P28867 whole entry T242G, the tested form may be a part): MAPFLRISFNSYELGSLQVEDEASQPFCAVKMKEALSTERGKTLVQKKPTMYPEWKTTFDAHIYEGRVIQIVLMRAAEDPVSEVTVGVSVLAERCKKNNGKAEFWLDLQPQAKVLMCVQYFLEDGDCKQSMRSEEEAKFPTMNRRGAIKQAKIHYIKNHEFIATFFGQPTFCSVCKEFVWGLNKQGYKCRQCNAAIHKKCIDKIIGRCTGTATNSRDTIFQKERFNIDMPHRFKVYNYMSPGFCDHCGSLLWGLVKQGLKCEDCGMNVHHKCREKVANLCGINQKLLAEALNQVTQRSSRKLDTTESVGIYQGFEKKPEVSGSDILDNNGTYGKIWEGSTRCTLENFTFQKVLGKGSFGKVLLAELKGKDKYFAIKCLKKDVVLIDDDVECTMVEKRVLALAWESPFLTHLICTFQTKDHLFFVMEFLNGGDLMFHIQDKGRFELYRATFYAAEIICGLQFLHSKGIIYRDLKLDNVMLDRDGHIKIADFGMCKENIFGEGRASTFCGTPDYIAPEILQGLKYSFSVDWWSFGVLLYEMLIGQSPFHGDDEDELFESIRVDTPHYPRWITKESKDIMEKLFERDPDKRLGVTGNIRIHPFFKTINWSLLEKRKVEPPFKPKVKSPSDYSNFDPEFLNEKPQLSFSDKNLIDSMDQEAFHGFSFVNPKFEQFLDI
Protein kinase C delta type (Mus musculus, UniProt P28867), sequence (P28867 whole entry, the tested form may be a part): as the sequence (P28867 whole entry T242G, the tested form may be a part) above, with G242T counted along it
Protein kinase C delta type (Mus musculus, UniProt P28867, T8G), sequence (P28867 whole entry, looked up, stated change not applied, the tested form may be a part): as the sequence (P28867 whole entry T242G, the tested form may be a part) above, with G242T counted along it
Protein kinase C delta type (Mus musculus, UniProt P28867, P241G), sequence (P28867 whole entry P241G, the tested form may be a part): as the sequence (P28867 whole entry T242G, the tested form may be a part) above, with P241G, G242T counted along it
Protein kinase C delta type (Mus musculus, UniProt P28867, L250G), sequence (P28867 whole entry L250G, the tested form may be a part): as the sequence (P28867 whole entry T242G, the tested form may be a part) above, with G242T, L250G counted along it
Protein kinase C delta type (Mus musculus, UniProt P28867, F243G), sequence (P28867 whole entry F243G, the tested form may be a part): as the sequence (P28867 whole entry T242G, the tested form may be a part) above, with G242T, F243G counted along it
Protein kinase C delta type (Mus musculus, UniProt P28867, Q257V), sequence (P28867 whole entry Q257V, the tested form may be a part): as the sequence (P28867 whole entry T242G, the tested form may be a part) above, with G242T, Q257V counted along it
Protein kinase C delta type (Mus musculus, UniProt P28867, W252G), sequence (P28867 whole entry W252G, the tested form may be a part): as the sequence (P28867 whole entry T242G, the tested form may be a part) above, with G242T, W252G counted along it

Usually Ki stands for a dissociation constant, usually derived from enzyme kinetics or from competition with a known ligand. Take `CCCC(=O)O[C@@H]1[C@@H](C)[C@@]2(O)[C@@H](C=C(CO)C[C@]3(O)C(=O)C(C)=C[C@@H]23)[C@@H]2C(C)(C)[C@]12OC(=O)CCC`: the inhibitory constant (Ki) came to 25 nM in experiment [1]; 0.351 nM in experiment [2]; 18.4 nM in experiment [3]; 1.24 nM in experiment [4]; 210 nM in experiment [5]; 6.59 nM in experiment [6]. The values for the inhibitory constant (Ki) in experiment [7] and in experiment [8] were 0.82 nM and 14.2 nM, respectively.
In the case of `CC1=CC23C(=O)[C@@H](C=C(CO)[C@@H](O)[C@]2(O)[C@H]1OC(=O)c1ccccc1)[C@H]1[C@@H](C[C@H]3C)C1(C)C`, the Ki was 0.13 nM in experiment [2]; 3.14 nM in experiment [3]; 0.72 nM in experiment [4]; 10.8 nM in experiment [5]; 1.08 nM in experiment [6]; 0.15 nM in experiment [7]. This compound gave an inhibition constant (Ki) in experiment [8] of 1.41 nM.
As for `CC(C)[C@H]1C(=O)N[C@H](CO)Cc2c[nH]c3cccc(c23)N1C` [INDOLACTUM], the Ki in experiment [3] turned out to be 658 nM; in experiment [4], 25.3 nM; in experiment [5] it was 7080 nM; in experiment [6], 66.2 nM; in experiment [7] it was 10.9 nM; in experiment [8] it was 1100 nM.
With `C=C(C)[C@@]12OC3(c4ccccc4)O[C@@H]1[C@@H]1C4O[C@]4(CO)[C@@H](O)[C@]4(O)C(=O)C(C)=C[C@H]4[C@@]1(O3)[C@H](C)[C@H]2OC(=O)/C=C/c1ccccc1` (stereo partly drawn) [THYMELEATOXIN], the Ki in experiment [2] was 2.71 nM; in experiment [3] it was 86.6 nM; in experiment [4], 19.1 nM; in experiment [5], 417 nM; in experiment [6], 11.3 nM; in experiment [7], 7.8 nM. In experiment [8], this compound came in with a Ki of 47.1 nM.
